ChEMBL document CHEMBL1138494, “Human glucagon receptor antagonists with thiazole cores. A novel series with superior pharmacokinetic properties” (J Med Chem, 2009)
The source made the active and inactive calls. The calls are words filed in the database; no cut-off is given here.

How the values were obtained:
Hepatocyte [1] = assay: Inhibition of glucagon-stimulated glucose production in human primary hepatocytes preincubated for 10 mins before glucagon addition by NADH-linked hexokinase assay; format: functional, cell-based
In short: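 Cultured primary human hepatocytes were preincubated with compound for 10 min, then glycogenolysis was induced with 5 nM glucagon for 60 min. Glucose in the medium was measured against basal glycogenolysis. Albumin was present in the assay medium. IC50 was calculated from four experiments, mean ± SEM.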

[2] = Clearance in fasted Beagle dog at 0.25 mg/kg, iv and 0.5 mg/kg, po; format: ADME, organism-based, Canis lupus familiaris; conditions: in vivo
In short: (§1)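 Dogs were dosed at 0.25 mg/kg iv and 0.5 mg/kg po, and plasma concentration was followed over time. Half-life came from the iv arm; clearance, Cmax and Tmax were also derived.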

[3] = Tmax in fasted Beagle dog at 0.25 mg/kg, iv and 0.5 mg/kg, po; format: ADME, organism-based, Canis lupus familiaris; conditions: in vivo
In short: (§2)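 Plasma concentration–time profiles were recorded after separate intravenous and peroral dosing at the per-compound doses listed. T_max is reported in min alongside C_max (ng/mL), intravenous half-life and clearance ((mL/min)/kg).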

[4] = biological target: T1, Gastric inhibitory polypeptide receptor (Homo sapiens, UniProt P48546); assay: Displacement of [125I]porcine GIP from human recombinant GIPR receptor expressed in BHK cells by scintillation proximity assay; format: cell-based
T1 sequence (P48546 whole entry): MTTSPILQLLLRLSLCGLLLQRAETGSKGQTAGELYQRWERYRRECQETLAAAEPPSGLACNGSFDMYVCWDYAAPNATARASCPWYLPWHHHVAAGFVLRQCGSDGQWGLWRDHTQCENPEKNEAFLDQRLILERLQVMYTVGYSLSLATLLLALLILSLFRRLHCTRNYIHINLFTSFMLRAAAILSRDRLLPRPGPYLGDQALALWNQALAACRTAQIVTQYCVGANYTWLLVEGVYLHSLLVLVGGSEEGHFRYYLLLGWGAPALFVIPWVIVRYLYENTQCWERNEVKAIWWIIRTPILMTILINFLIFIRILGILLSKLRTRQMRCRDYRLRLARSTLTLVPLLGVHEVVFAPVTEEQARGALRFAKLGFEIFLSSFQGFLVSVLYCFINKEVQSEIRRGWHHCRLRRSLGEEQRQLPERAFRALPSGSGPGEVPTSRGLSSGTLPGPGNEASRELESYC

[5] = Cmax in fasted Sprague-Dawley rat at 1.62 mg/kg, iv and 3.04 mg/kg, po; format: ADME, organism-based; conditions: in vivo
In short: (§3)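 Rats were dosed intravenously and perorally in separate arms, and plasma concentration-time profiles were obtained. Half-life was taken from the iv arm. Clearance, oral bioavailability, Cmax and Tmax were derived from the profiles.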

Glucagon receptor [6] = biological target: T2, Glucagon receptor (Homo sapiens, UniProt P47871); assay: Displacement of [125I]porcine glucagon from human recombinant glucagon receptor expressed in BHK cells by scintillation proximity assay; format: cell-based
[7] = Binding affinity to glucagon receptor in pig liver membrane by membrane filter assay; format: cell membranes, Sus scrofa
[8] = Clearance in fasted Sprague-Dawley rat at 1.62 mg/kg, iv and 3.04 mg/kg, po by HTLC-MS/MS analysis; format: ADME, organism-based; conditions: in vivo; in short: as §3
Glucagon receptor [9] = biological target: Glucagon receptor (Mus musculus, UniProt Q61606); assay: Binding affinity to glucagon receptor in mouse liver membrane by membrane filter assay; format: cell membranes
[10] = Binding affinity to glucagon receptor in dog liver membrane by membrane filter assay; format: cell membranes, Canis lupus familiaris
[11] = Binding affinity to glucagon receptor in monkey liver membrane by membrane filter assay; format: cell membranes, Macaca mulatta
Glucagon receptor [12] = biological target: T2, Glucagon receptor; assay: Binding affinity to human recombinant glucagon receptor expressed in BHK cells by membrane filter assay; format: cell-based
[13] = Oral bioavailability in fasted Sprague-Dawley rat at 3.04 mg/kg by HTLC-MS/MS analysis; format: ADME, organism-based; conditions: in vivo
In short: (§4)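 Separate intravenous and peroral dosing arms per compound, with plasma concentration followed against time. Oral bioavailability (F_po) is reported per compound together with the intravenous half-life and clearance. The dose used for each arm is listed per compound.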

[14] = Half life in monkey at 0.3 to 3 mg/kg, iv; format: ADME, organism-based, Macaca mulatta; set-up: dose 0.3-3 mg/kg, route intravenous; conditions: rhesus monkey, in vivo
In short: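 In the anesthetized glucagon-challenged monkey study, compound was given intravenously. Blood samples were assayed for compound, and plasma concentration-time profiles yielded the half-life.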

[15] = biological target: T1, Gastric inhibitory polypeptide receptor; assay: Binding affinity to human recombinant GIPR expressed in BHK cells by membrane filter assay; format: cell-based
[16] = Cmax in fasted Beagle dog at 0.25 mg/kg, iv and 0.5 mg/kg, po; format: ADME, organism-based, Canis lupus familiaris; conditions: in vivo; in short: as §1
Homo sapiens [17] = species on record: Homo sapiens; assay: Selectivity for human recombinant glucagon receptor over human GLP1R
[18] = Binding affinity to glucagon receptor in rabbit liver membrane by membrane filter assay; format: cell membranes, Oryctolagus cuniculus
Homo sapiens [19] = species on record: Homo sapiens; assay: Selectivity ratio of IC50 for human recombinant glucagon receptor to IC50 for human recombinant GIPR
In short: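 Competition binding of compounds to recombinant human glucagon and GIP receptors on BHK cell membranes, run in parallel as a scintillation proximity assay and, for selected compounds, as a membrane filtration assay.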

[20] = Tmax in fasted Sprague-Dawley rat at 1.62 mg/kg, iv and 3.04 mg/kg, po; format: ADME, organism-based; conditions: in vivo; in short: as §2
[21] = Half life in fasted Sprague-Dawley rat plasma at 1.62 mg/kg, iv by HTLC-MS/MS analysis; format: ADME, organism-based; set-up: dose 1.62 mg/kg, route intravenous; in short: as §3
Glucagon receptor [22] = biological target: Glucagon receptor (Rattus norvegicus, UniProt P30082); assay: Binding affinity to glucagon receptor in rat liver membrane by membrane filter assay; format: cell membranes
Rhesus monkey = assay: Antihyperglycemic activity against glucagon-stimulated glycaemia in iv dosed hyperglucagonaemia/hyperglycaemia monkey model assessed as decrease in plasma glucose level preincubated for 5 mins before glucagon challenge measured after 30 mins; format: functional, organism-based; conditions: Macaca mulatta
In short: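 Anesthetized monkeys challenged with exogenous glucagon received compound intravenously. Plasma glucose was followed over time to gauge blockade of glucagon-stimulated glycaemia.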

Hepatocyte [23] = assay: Inhibition of glucagon-stimulated glucose production in rat primary hepatocytes; format: functional, cell-based
[24] = Half life in fasted Beagle dog at 0.25 mg/kg, iv; format: ADME, organism-based, Canis lupus familiaris; set-up: dose 0.25 mg/kg, route intravenous; conditions: in vivo; in short: as §1
[25] = Oral bioavailability in fasted Beagle dog at 0.5 mg/kg; format: ADME, organism-based, Canis lupus familiaris; conditions: in vivo; in short: as §4
[26] = Oral bioavailability in fasted Sprague-Dawley rat at 3.25 mg/kg by HTLC-MS/MS analysis; format: ADME, organism-based; conditions: in vivo; in short: as §4
[27] = Clearance in fasted Sprague-Dawley rat at 1.62 mg/kg, iv and 3.25 mg/kg, po by HTLC-MS/MS analysis; format: ADME, organism-based; conditions: in vivo; in short: as §3
[28] = Tmax in fasted Sprague-Dawley rat at 1.62 mg/kg, iv and 3.25 mg/kg, po by HTLC-MS/MS analysis; format: ADME, organism-based; conditions: in vivo; in short: as §2
[29] = Cmax in fasted Sprague-Dawley rat at 1.62 mg/kg, iv and 3.25 mg/kg, po by HTLC-MS/MS analysis; format: ADME, organism-based; conditions: in vivo; in short: as §3
[30] = Tmax in fasted Sprague-Dawley rat at 1.60 mg/kg, iv and 3.25 mg/kg, po by HTLC-MS/MS analysis; format: ADME, organism-based; conditions: in vivo; in short: as §2
[31] = Half life in fasted Sprague-Dawley rat plasma at 1.60 mg/kg, iv by HTLC-MS/MS analysis; format: ADME, organism-based; set-up: dose 1.6 mg/kg, route intravenous; conditions: 1.6 mg/kg; in short: as §3
[32] = Cmax in fasted Sprague-Dawley rat at 1.60 mg/kg, iv and 3.25 mg/kg, po by HTLC-MS/MS analysis; format: ADME, organism-based; conditions: in vivo; in short: as §3
[33] = Clearance in fasted Sprague-Dawley rat at 1.60 mg/kg, iv and 3.25 mg/kg, po by HTLC-MS/MS analysis; format: ADME, organism-based; conditions: in vivo, 1.6 mg/kg; in short: as §3

T2 sequence (P47871 whole entry): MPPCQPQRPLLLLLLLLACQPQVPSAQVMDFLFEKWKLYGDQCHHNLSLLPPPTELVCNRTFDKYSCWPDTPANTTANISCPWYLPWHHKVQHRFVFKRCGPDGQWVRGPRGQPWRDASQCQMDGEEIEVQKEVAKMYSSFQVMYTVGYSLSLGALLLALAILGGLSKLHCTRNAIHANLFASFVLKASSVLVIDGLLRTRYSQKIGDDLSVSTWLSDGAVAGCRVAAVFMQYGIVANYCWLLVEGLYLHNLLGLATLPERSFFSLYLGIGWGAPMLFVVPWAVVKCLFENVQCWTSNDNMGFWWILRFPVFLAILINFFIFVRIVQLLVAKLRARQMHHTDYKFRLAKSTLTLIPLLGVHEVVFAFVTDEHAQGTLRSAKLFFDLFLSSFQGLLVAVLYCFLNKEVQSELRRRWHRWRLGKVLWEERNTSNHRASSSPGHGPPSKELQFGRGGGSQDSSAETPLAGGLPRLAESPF
Chain of Glucagon receptor (Rattus norvegicus, UniProt P30082) (P30082 whole entry): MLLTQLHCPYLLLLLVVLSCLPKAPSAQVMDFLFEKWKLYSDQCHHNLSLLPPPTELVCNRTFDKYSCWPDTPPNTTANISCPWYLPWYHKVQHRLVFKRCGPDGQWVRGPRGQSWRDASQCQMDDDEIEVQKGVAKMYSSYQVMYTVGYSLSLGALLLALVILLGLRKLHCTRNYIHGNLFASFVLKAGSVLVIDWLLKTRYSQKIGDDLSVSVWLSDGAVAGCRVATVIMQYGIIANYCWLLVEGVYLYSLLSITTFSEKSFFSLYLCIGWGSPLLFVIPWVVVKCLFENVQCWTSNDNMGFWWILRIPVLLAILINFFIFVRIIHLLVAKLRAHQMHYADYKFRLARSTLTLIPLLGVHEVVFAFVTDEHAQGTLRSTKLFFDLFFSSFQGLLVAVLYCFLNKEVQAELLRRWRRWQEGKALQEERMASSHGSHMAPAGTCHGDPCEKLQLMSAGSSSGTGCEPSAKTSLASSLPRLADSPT
Chain of Glucagon receptor (Mus musculus, UniProt Q61606) (Q61606 whole entry): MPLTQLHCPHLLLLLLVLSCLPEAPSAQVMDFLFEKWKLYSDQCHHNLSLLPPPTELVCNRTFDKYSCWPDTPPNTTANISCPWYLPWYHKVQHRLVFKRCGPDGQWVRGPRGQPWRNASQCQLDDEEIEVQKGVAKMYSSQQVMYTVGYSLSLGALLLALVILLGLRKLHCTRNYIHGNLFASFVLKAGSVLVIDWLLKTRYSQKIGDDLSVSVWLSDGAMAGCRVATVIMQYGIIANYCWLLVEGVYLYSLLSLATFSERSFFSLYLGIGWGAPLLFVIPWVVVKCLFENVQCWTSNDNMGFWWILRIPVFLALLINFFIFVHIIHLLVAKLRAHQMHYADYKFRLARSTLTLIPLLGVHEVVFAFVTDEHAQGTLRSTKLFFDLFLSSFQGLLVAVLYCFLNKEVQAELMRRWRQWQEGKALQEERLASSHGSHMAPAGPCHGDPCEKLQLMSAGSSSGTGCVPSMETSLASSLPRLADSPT

Structure (SMILES)	IC50 (Hepatocyte [1]) [µM]	clearance [2] [L/h/kg]	Tmax [3] [h]	IC50 [4] [µM]	IC50 (Glucagon receptor [6]) [µM]	IC50 [7] [µM]	IC50 (Glucagon receptor [9]) [µM]	IC50 [10] [µM]	IC50 [11] [µM]	IC50 (Glucagon receptor [12]) [µM]	IC50 [15] [µM]	Cmax [16] [µg/mL]	fold change (FC) (Homo sapiens [17])	IC50 [18] [µM]	fold change (FC) (Homo sapiens [19])	half-life [21] [h]	IC50 (Glucagon receptor [22]) [µM]	inhibition (Hepatocyte [23])	half-life [24] [h]	bioavailability [25] [%]	further results
O=C(O)CCNC(=O)c1ccc(CN(c2ccc(C(F)(F)F)cc2)c2nc(-c3ccc(Cl)cc3)cs2)cc1	6.7	0.134	1.5	0.99	0.092	7	0.648	0.155	0.114	0.093	1.1	1.25	> 50	1.6	5	3.8	2.7	inactive	1.73	141	Cmax [5]: 2.1 µg/mL; clearance [8]: 0.06 L/h/kg; bioavailability [13]: 58%; half-life [14]: 5.23 h; Tmax [20]: 1.42 h; Activity (Rhesus monkey): Dose-dependent effect
O=C(O)CCNC(=O)c1ccc(CN(c2ccc3c(c2)CCCC3)c2nc(-c3ccc(C(F)(F)F)cc3)cs2)cc1	–	–	–	0.564	0.077	–	–	–	0.003	0.048	0.39	–	> 50	–	5	1.23	–	–	–	–	bioavailability [26]: 27%; clearance [27]: 0.42 L/h/kg; Tmax [28]: 1.5 h; Cmax [29]: 0.615 µg/mL
O=C(O)CCNC(=O)c1ccc(CN(c2ccc(Cl)cc2)c2nc(-c3ccc(C(F)(F)F)cc3)cs2)cc1	2.7	0.28	1.75	0.649	0.076	4	0.372	0.068	0.051	0.053	0.41	0.12	> 50	0.943	5	–	1.4	inactive	1.33	16	bioavailability [26]: 13%; Tmax [30]: 1.5 h; half-life [31]: 2.25 h; Cmax [32]: 0.216 µg/mL; clearance [33]: 0.3 L/h/kg
